From PubChem BioAssay
SR-BI DiI inh = inhibitors of mouse SR-BI mediated HDL lipid uptake | Q61009 | ldlA[mSR-BI] CHO cells, DiI-HDL uptake fluorescence, 3 h | inhibition, % at 12.5 µM | 320,000 compounds, 0.96% hits | AID 488896;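 active = mean replicate inhibition of at least 70% and a set share of replicates each scoring 70 or more; inconclusive = meets just one of the two criteria; inactive = fails both criteria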
Target sequence (Q61009 whole entry, looked up): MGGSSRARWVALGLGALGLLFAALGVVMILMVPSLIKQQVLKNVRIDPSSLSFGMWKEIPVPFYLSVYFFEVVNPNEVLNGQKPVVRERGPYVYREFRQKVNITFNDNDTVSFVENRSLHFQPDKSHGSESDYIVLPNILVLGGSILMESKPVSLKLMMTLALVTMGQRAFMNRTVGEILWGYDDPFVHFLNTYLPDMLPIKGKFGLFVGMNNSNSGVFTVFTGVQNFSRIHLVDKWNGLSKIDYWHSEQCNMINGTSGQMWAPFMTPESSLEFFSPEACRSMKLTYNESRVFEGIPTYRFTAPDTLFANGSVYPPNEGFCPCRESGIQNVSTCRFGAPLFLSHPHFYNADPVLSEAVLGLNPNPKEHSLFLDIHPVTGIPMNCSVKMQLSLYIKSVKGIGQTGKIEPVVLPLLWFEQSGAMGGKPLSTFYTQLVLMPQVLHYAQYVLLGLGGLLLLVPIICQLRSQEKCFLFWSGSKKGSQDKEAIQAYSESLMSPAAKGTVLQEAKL
PvdQ inh = P. aeruginosa PvdQ acylase inhibition; inhibition, % at 10 µM; purified PvdQ acylase, fluorescence plate reader; 340,000 compounds, 0.063% hits; AID 488965; in the data active = inhibition above about 30%, passing the limit was not always enough; inconclusive = no clear call, values can overlap the other calls
Xi reactivation = activators of X-chromosome reactivation in mouse fibroblasts; XiGFP mouse fibroblasts, % GFP-positive cells imaging, 3 d; cells co-treated with 5-aza-dC sensitizer; scaled so ellipticine positive control = 100%; activation, % at 7.58 µM; 360,000 compounds, 0.055% hits; AID 743238;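 active = mean normalized replicate activation at least 10% and every replicate at or above 10%; inconclusive = only one of the two criteria met; inactive = mean below 10% and not all replicates reach 10%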
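System: 68-5-11 XiGFP fibroblast line | Buffer or medium: DMEM containing 5-aza-dC | Compound: Single point | Times: Compounds 3 days, fix/stain 15 min at room temperature | Benchmarks: Positive control ellipticine, 6 µM final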
dFosB activator = enhances mouse delta FosB homodimer DNA binding; purified delta FosB, TAMRA-CDK5 oligo fluorescence polarization; percent of positive-control signal above neutral wells; P13346; AID 493131; 340,000 compounds, 0.99% hits; activation, % at 25 µM;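 active = mean activation above about 17%, with every replicate also reaching it, limit read from the data, passing the limit was not always enough; inconclusive = only one of the two conditions met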
rRNA inh HTS = inhibits bacterial ribosomal RNA function over humanized ribosomes; E. coli WT GFP vs humanized-ribosome RFP mutants, fluorescence, 24 h; stronger effect = lower value; DMSO median 0, no signal -100; 350,000 compounds, 1.6% hits; GFP signal change (wild-type ribosome), % (no concentration beside the values); AID 720706;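 active = significant combined selectivity score with lowered wild-type GFP, culture density cut under 30%, mutant RFP and density less affected; inactive = any of these conditions unmet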
SR-BI uptake up = SR-BI HDL lipid transfer activation | activation, % at 12.5 µM | 320,000 compounds, 0.096% hits | AID 504775 | CHO ldlA[mSR-BI] cells, DiI-HDL uptake fluorescence, 3 h; 100 = double the neutral-control signal;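 active = mean replicate activation of at least 60% and every replicate at or above 60%; inconclusive = mean or all-replicate condition met, but not both; inactive = mean below 60% and not all replicates reaching 60%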
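Material: SR-BI-overexpressing, LDLR-lacking CHO cells; schedule: compound exposure 3 h, 37 °C; reagent: DiI-labelled HDL at 10 µg/mL final; technique: bottom-read fluorescence, 550/595 nm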
A number is an active result; – = inactive; ? = inconclusive; · = not tested or not shown; ! = not confirmed by another sample. An excerpt weighted towards active compounds, which were near 2.6% of everything screened.

SMILES	SR-BI DiI inh	PvdQ inh	Xi reactivation	dFosB activator	rRNA inh HTS	SR-BI uptake up
O=c1c2ccccc2c(C=NCCCN2CCOCC2)c(O)n1Cc1ccc2c(c1)OCO2	–	–	–	–	-29	–
CCOC(=O)C1CCCN(C(=O)c2ccc3oc(CCc4ccccc4)nc3c2)C1 (stereo unspecified)	–	–	–	–	-29	–
O=S(=O)(c1ccccc1)N1C[C@@H]2[C@H](c3ccccc31)[C@H](CO)N2Cc1ccccc1	·	·	–	·	-25	·
Nc1nc(Nc2ccc(Cl)cc2)nc2ccccc12	–	–	·	–	·	–
Cc1ccccc1CS(=O)(=O)Cc1ccc(C(=O)NC2CCCC2)o1	–	–	–	–	–	–
CCCCCC[n+]1ccccc1/C=C/c1ccc(N(C)C)cc1	·	·	16.3	·	–	·
N#Cc1c(N)nc(SCc2ccccc2)c(C#N)c1-c1ccco1	–	–	·	–	-43.0	–
COC(=O)[C@]1(C)CCC[C@@]2(C)C3CC[C@@]4(C)C[C@]3(CC[C@H]12)C[C@H]4O (stereo partly specified)	–	–	–	–	–	–
O=C(N/N=C/c1ccc([N+](=O)[O-])o1)c1cc(-c2cccc(Br)c2)nc2ccccc12	105.3	–	·	–	·	–
N=c1oc2ccccc2cc1C(=O)NC1CCCCCC1	–	–	–	–	–	–
CCn1nc(Cc2cccc3ccccc23)c(C#N)c1N	–	–	–	–	-27	–
O=[N+]([O-])c1ccccc1CCc1cnc(Cl)s1	84	–	–	–	–	–
CC1(C)CC(NC(=O)C(c2ccccc2)c2ccccc2)CC(C)(C)N1	–	–	–	–	–	–
Brc1ccc(CN2CCN(c3ccccc3)CC2)o1	–	–	–	–	–	–
Clc1ccccc1N1CCN(Cc2ccc(Br)o2)CC1	–	–	–	–	-34.6	–
CCCOc1cccc(C(=O)NC(=S)Nc2cccc(NC(=O)c3ccccc3Cl)c2)c1	81.3	–	–	–	·	–
CCC1C(=O)Nc2ccccc2N1C(=O)c1ccc(Cl)nc1 (stereo unspecified)	–	–	–	–	–	–
O=C(O)c1cccc(NC(=S)NC(=O)c2cccc(OCc3ccccc3)c2)c1	–	–	–	–	–	68.1
CN(c1ccccc1)S(=O)(=O)c1ccc(Cl)c(C(=O)Nc2nc3ccccc3[nH]2)c1	–	–	–	–	·	–
COc1ccc(NCC(=O)Nc2ccc(C#N)cc2)cc1Cl	95.5	–	·	–	·	–
COc1cc2cnc(C3=CCCCC3)cc2cc1OC	–	–	–	–	–	–
O=C(N/N=C/c1cc(Cl)cc([N+](=O)[O-])c1O)c1cccc(S(=O)(=O)N2CCOCC2)c1	125.4	–	–	–	–	–
N#CCCn1cc(/C=N/NC(N)=S)c(-c2ccccc2)n1	79	–	–	–	–	–
N#Cc1c(N)nc(SCC(=O)NCc2ccc3c(c2)OCO3)c(C#N)c1-c1cccs1	–	–	·	–	·	–
COc1ccc(-n2nnnc2/C=C\Nc2ccc(C)cc2)cc1	–	–	–	–	–	–
SMILES	SR-BI DiI inh	PvdQ inh	Xi reactivation	dFosB activator	rRNA inh HTS	SR-BI uptake up
C[C@H]1CN([C@@H](C)CO)C(=O)CCCn2nncc2CO[C@H]1CN(C)S(=O)(=O)c1cccc(C#N)c1	·	·	–	·	–	·
CCCSc1nc2c(cnn2-c2ccccc2)c(=O)n1N	–	–	–	–	-19.0	–
Brc1ccc2[nH]c3c(c2c1)CCC3	–	–	–	–	-15.7	–
Cc1ccc(C)c(CN2CCC(n3nccc3NC(=O)CCCc3ccccc3)CC2)c1	–	–	–	–	-27	–
CC(C)c1ccc(-c2csc3ncnc(N4CCN(C)CC4)c23)cc1	–	–	–	–	-27.7	–
CCc1cc(/C(Cc2cscn2)=N\O)c(O)cc1O	–	–	·	–	·	–
Nc1c(N(CCC2=CCCCC2)C(=O)Cc2ccc(F)cc2)c(=O)[nH]c(=O)n1Cc1ccccc1	–	–	–	–	–	–
CCCCCc1ccc(-c2ccc(OC)cc2)nc1	–	–	–	–	-24	–
Cc1cc(OCCn2cc(/C(N)=N/O)c3ccccc32)ccc1Cl	–	–	·	–	-40.0	–
COc1ccc(-c2csc(C3=C(O)CN(C(C)C)C3=N)n2)cc1OC	84.2	–	–	–	-34.9	–
O=C(CN1C(=O)NC2(CCOc3ccccc32)C1=O)c1ccc(Cl)s1 (stereo unspecified)	–	–	–	–	-32.1	–
Cc1ccnc(Nc2nc(-c3ccc(O)cc3O)cs2)c1	83	–	–	–	–	–
COc1ccc(CCNC(=O)c2noc(C(C)C)c2[N+](=O)[O-])cc1OC	·	–	–	–	–	·
Cc1nnc(Sc2cc(C(=O)NCc3ccco3)c3ccccc3n2)s1	–	–	·	–	·	·
COc1ccc(NC(=O)c2ccc3c(=O)n(-c4ccc(OC)cc4OC)c(=S)[nH]c3c2)c(OC)c1	–	–	–	–	–	–
Cc1ccc(-c2nnn3c2nc(NCCc2ccc(S(N)(=O)=O)cc2)c2ccccc23)cc1	–	–	–	–	–	88
O=C(Nc1cc(Cl)ccc1-n1cncn1)c1ccc([N+](=O)[O-])o1	–	–	–	–	-21.3	–
CC(C)(C)C(=O)O/N=C(\N)c1ccc([N+](=O)[O-])s1	–	–	–	–	–	–
O=C(COc1cc(F)ccc1[N+](=O)[O-])Nc1cc(S(=O)(=O)N2CCCC2)ccc1Cl	75.0	–	–	–	–	–
Cc1ccccc1CN(C)C[C@H]1OCc2cnnn2CCCC(=O)N([C@@H](C)CO)C[C@H]1C	·	·	–	·	–	·
C/C(=N\NC(N)=S)c1ccc(Cl)s1	79.2	–	–	–	–	–
COc1c(C(=O)Nc2ccc3[nH]c(=O)[nH]c3c2)cc2ccccc2c1Br	78.0	–	–	–	–	–
O=C(COc1ccc(Cl)cc1Cl)NC(=S)N1CCCc2ccccc21	–	–	·	–	-25.8	–
C[C@@H]1CN([C@@H](C)CO)C(=O)c2cccc(NC(=O)c3ccncc3)c2O[C@@H]1CN(C)Cc1ccc(Cl)c(Cl)c1	·	·	–	·	–	·
CN(C)CCCNc1oc(/C=C/c2cccs2)nc1S(=O)(=O)c1ccccc1	–	–	–	–	–	–
Cc1noc(C)c1NC(=O)Nc1ccc2c(c1)CC(=O)N([C@H](C)CO)C[C@H](C)[C@H](CN(C)Cc1ccncc1)O2	·	·	–	·	–	·
COC(=O)c1cn(NC(=O)Cc2c(F)cccc2Cl)c(=O)c2ccccc12	–	–	–	–	–	–
